Test: Toxicity liver stage against HepG2, at 10uM
Type: cell-based
Set-up: test concentration 10 uM, cell line HepG2-A16-CD81EGFP
Settings: human, HepG2-A16-CD81EGFP cells; read-out: INHIBITION
Summary of the method: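 Uninfected HepG2-A16-CD81EGFP cells, 3 × 10^3 per well, 1536-well, plated on prespotted compound at 10 μM final, parasite-free screening media added to match infected plates; puromycin 10 μM positive, DMSO 0.5% negative; run in parallel with 48 h PbLuc assay at 37 °C, 5% CO2; viability by CellTiter-Glo luminescence, normalized to controls.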

Row | SMILES | cytotoxicity at 10 µM [%]
1 | NC(=O)c1nc(-c2cccc(Cl)c2)oc1N | 2.69
2 | O=C1COC[C@H]([C@H](O)c2ccc(NC(=O)c3ccco3)cc2)N1 | -2.33
3 | Cc1cc(SCC(N)=O)nc(-c2ccc(F)cc2)n1 | -3.42
4 | Cc1occc1C(=O)N1CCC2(CCC(C(=O)NCC3CC3)O2)CC1 (stereo not given) | 9.53
5 | CCOCC1CN(S(C)(=O)=O)Cc2ncn(CC3CC3)c21 (stereo not given) | -12
6 | CCCN(c1ccccc1C(=O)O)S(=O)(=O)c1ccc2ccccc2c1 | -2.32
7 | CCN1CCCC(O)(CNCc2ccc3c(c2)OCO3)C1 (stereo not given) | 2.34
8 | CC(NC(=O)C1CCCCC1)c1cc(O)nc(-c2cccnc2)n1 (stereo not given) | 5.84
9 | Cc1cc(N(C)C)nc(C2(C)CCNCC2)n1 | 7.79
10 | O=C(N[C@@H]1CC[C@@H](N2CCCC2)[C@@H]1O)c1cc2ccccc2[nH]1 | -4.92
11 | COc1ccc(-c2cc(C(=O)NCCn3ccnc3)n(C)n2)cc1 | 3.86
12 | CC(=O)N[C@@H]1CN(C(=O)CC2CCOCC2)C[C@H]1O | -3.3
13 | CC(Cc1ccccc1F)C(=O)Nc1cccc(OCC(N)=O)c1 (stereo not given) | -1.34
14 | Cn1ccnc1-c1cccc(NC(=O)NCC(=O)NC(C)(C)C)c1 | -3.84
15 | CC(C)Oc1cccc(C(O)CNC(=O)NCc2cccs2)c1 (stereo not given) | -2.79
16 | CCN(Cc1ccoc1)C(=O)c1cc(C)c(C)c(S(N)(=O)=O)c1 | -1.69
17 | CCC(C)NC(=O)CCc1ccnc2ccccc12 (stereo not given) | 5.44
18 | O=C(CC1CCCO1)NCCc1ccc(Br)cc1F (stereo not given) | -7.78
19 | O=C(NC1CCCN(c2ccccc2Cl)C1)c1nc(=O)[nH][nH]1 (stereo not given) | -10.9
20 | COc1ccccc1C1CCN(C(=O)c2ncccc2OC(C)C)C1 (stereo not given) | -0.67
21 | CN(CCNC(=O)N1CCN(Cc2ccon2)CC1)C1CCCC1 | 15.6
22 | CC(Cn1cccn1)NC(=O)Nc1ccc(F)cc1 (stereo not given) | 19.7
23 | Cc1nnn2c1COC(CNC(=O)c1cccn1C)C2 (stereo not given) | 6.09

Row | SMILES | cytotoxicity at 10 µM [%]
24 | Cc1nn(CCNS(=O)(=O)NCc2ccccc2)c(C)c1Cl | -6.49
25 | Cn1cnnc1SCC(=O)NC1CC(=O)N(CCc2ccccc2)C1 (stereo not given) | 3.03
26 | Cc1ncccc1Oc1ncnc(N2CCC(O)(CO)CC2)c1C | -2.4
27 | CCn1cnnc1CCNCc1c[nH]nc1-c1ccc(F)cc1 | 1.31
28 | CN(Cc1cc(C2CC2)[nH]n1)Cc1cc2ccc(F)cc2[nH]c1=O | 7.84
29 | COCC(=O)N1CCN(C(=O)Cc2cccs2)[C@H]2CS(=O)(=O)C[C@H]21 | 2.21
30 | Cc1nc(-c2ccncc2)ncc1C(C)NC(=O)Cn1ccccc1=O (stereo not given) | 4.01
31 | Cc1cccc2c1nc(CCO)n2-c1ccc(N)nc1 | -1.32
32 | CC/C=C(\C)CN1CCC(CNC(=O)c2ccnc(N)c2)C1 (stereo not given) | 8.32
33 | Cn1cc(Cl)c(CN2CCn3nc(C(=O)N4CCCC4)cc3C2)n1 | 2.42
34 | CN(CCC1CCOCC1)C(=O)C1CCC(=O)N(Cc2ccccn2)C1 (stereo not given) | -2.06
35 | Cc1ncc(C(=O)N2CCCC(C(=O)c3nccn3C)C2)c(O)n1 (stereo not given) | -2.28
36 | Cc1c(C(=O)NCc2ccnc(OCC(F)(F)F)c2)cnn1C | -5.78
37 | Cc1nccn1C1CCCN(C(=O)c2cccc(Cn3ccnc3)c2)C1 (stereo not given) | -24.6
38 | COc1cc(OC)cc(C(=O)N(C)Cc2nnc3ccccn23)c1 | -26.9
39 | CC(C)c1nc(C2CCCN(C(=O)c3ccc4[nH]nnc4c3)C2)no1 (stereo not given) | 7.34
40 | CCN(Cc1ccc2c(c1)OCO2)Cc1nc2c(cnn2C)c(=O)[nH]1 | -21
41 | Cc1ccsc1C(=O)N1CCN(Cc2cscn2)CC1 | -12
42 | CN(C)c1cc(CNC(=O)c2cnccn2)ccn1 | -17.7
43 | CNC(=O)C1CCN(C(=O)c2ccn(-c3ccc(F)cc3)n2)CC1 | -2.7
44 | O=C(c1ccco1)N1CCO[C@@H]2CN(Cc3nccs3)CC[C@@H]2C1 | -111
45 | CC(=O)N1CCN(Cc2ccc(F)cc2)CC2(CC(=O)N(C)C2)C1 (stereo not given) | -2.78

Reference: ChEMBL document CHEMBL4513216, “Probing the Open Global Health Chemical Diversity Library for Multistage-Active Starting Points for Next-Generation Antimalarials” (ACS Infect Dis, 2020)
